In brackets after ≈: the same amount, converted by molar mass.
Experiments:
Cryptococcus neoformans [1] = experiment: Antifungal activity against Cryptococcus neoformans ATCC 32264 incubated for 48 hrs under dark condition by broth microdilution method; assay type: functional; details: ATCC 32264, 48 h
Summary of the method: (§1)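 CLSI M27-A3 broth microdilution in RPMI-1640, DMSO ≤1%, compounds at 250-0.98 µg/mL final. Inoculum 1-5 × 10^3 CFU/mL. Incubated 48 h at 30 °C in a moist dark chamber, read at OD405. MIC80 and MIC50 taken from % inhibition dose-response curves (mean ± SEM, triplicate). Amphotericin B was the positive control.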

Candida albicans [2] = experiment: Growth inhibition of Candida albicans ATCC 10231 at 250 ug/ml incubated for 48 hrs under dark condition by broth microdilution method relative to control; assay type: functional; details: ATCC 10231, 48 h, read-out: GI
Summary of the method: (§2)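 CLSI M27-A3 broth microdilution in RPMI-1640, DMSO ≤1%. Inoculum 1-5 × 10^3 CFU/mL. Incubated 48 h at 30 °C, dark. % inhibition = 100 − (OD405 test − sterility control)/(OD405 growth control − sterility control), with growth and sterility control wells. Triplicate.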

Cryptococcus neoformans [3] = experiment: Growth inhibition of Cryptococcus neoformans ATCC 32264 at 3.4 ug/ml incubated for 48 hrs under dark condition by broth microdilution method relative to control; assay type: functional; details: ATCC 32264, 48 h, read-out: GI
Candida albicans [4] = experiment: Growth inhibition of Candida albicans ATCC 10231 at 7.8 ug/ml incubated for 48 hrs under dark condition by broth microdilution method relative to control; assay type: functional; details: ATCC 10231, 48 h, read-out: GI; summary of the method: as §2
Cryptococcus neoformans [5] = experiment: Growth inhibition of Cryptococcus neoformans ATCC 32264 at 250 ug/ml incubated for 48 hrs under dark condition by broth microdilution method relative to control; assay type: functional; details: ATCC 32264, 48 h, read-out: GI; summary of the method: as §2
Plasmodium falciparum = experiment: Antiplasmodial activity against chloroquine-sensitive Plasmodium falciparum 3D7 assessed as reduction in parasitic LDH activity after 48 hrs by Malstat reagent based […] method; assay type: functional; details: 3D7, 48 h
Summary of the method: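 Unsynchronized P. falciparum 3D7 at 0.5% parasitemia and 1% hematocrit in RPMI with 3% Albumax II. Exposed to 100, 25, 6.25 and 1.56 µg/mL for 48 h at 37 °C under 90% N2/5% CO2/5% O2. After three freeze-thaw cycles, LDH measured with Malstat and NBT/PES, 1 h in the dark, read at 650 nm. IC50 by Probit; triplicate, ≥2 experiments.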

Cryptococcus neoformans [6] = experiment: Growth inhibition of Cryptococcus neoformans ATCC 32264 at 125 ug/ml incubated for 48 hrs under dark condition by broth microdilution method relative to control; assay type: functional; details: ATCC 32264, 48 h, read-out: GI; summary of the method: as §2
Cryptococcus neoformans [7] = experiment: Growth inhibition of Cryptococcus neoformans ATCC 32264 at 62.5 ug/ml incubated for 48 hrs under dark condition by broth microdilution method relative to control; assay type: functional; details: ATCC 32264, 48 h, read-out: GI; summary of the method: as §2
Candida albicans [8] = experiment: Growth inhibition of Candida albicans ATCC 10231 at 15.62 ug/ml incubated for 48 hrs under dark condition by broth microdilution method relative to control; assay type: functional; details: ATCC 10231, 48 h, read-out: GI; summary of the method: as §2
U-937 = experiment: Cytotoxicity against human U937 cells after 72 hrs by MTT assay; assay type: cell-based; details: u-937, 72 h
Summary of the method: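 Exponentially growing U-937 at 1 × 10^5 cells/mL in RPMI-1640 with 10% FBS were exposed to 200, 50, 12.5 and 3.125 µg/mL for 72 h at 37 °C, 5% CO2. MTT for 3 h, stopped with isopropanol/SDS, formazan read at 570 nm, blank-corrected. LC50 by Probit from % viability against untreated cells. Triplicate, at least two independent experiments.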

Staphylococcus aureus [9] = experiment: Antibacterial activity against vancomycin-intermediate Staphylococcus aureus after 24 hrs by resazurin dye based microdilution assay; assay type: functional
Summary of the method: (§3)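 MIC taken as the lowest concentration giving visible inhibition and/or by resazurin (1 mg/mL). Gentamicin was the control. Run in duplicate, repeated at least three times.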

Candida albicans [10] = experiment: Antifungal activity against Candida albicans ATCC 10231 incubated for 48 hrs under dark condition by broth microdilution method; assay type: functional; details: ATCC 10231, 48 h; summary of the method: as §1
Cryptococcus neoformans [11] = experiment: Growth inhibition of Cryptococcus neoformans ATCC 32264 at 31.25 ug/ml incubated for 48 hrs under dark condition by broth microdilution method relative to control; assay type: functional; details: ATCC 32264, 48 h, read-out: GI; summary of the method: as §2
Neisseria gonorrhoeae = experiment: Antibacterial activity against beta lactamase positive Neisseria gonorrhoeae ATCC 31426 by oxidase test; assay type: functional
Summary of the method: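 Agar dilution MIC on GC agar with 1% isovitalex containing increasing compound concentrations. Plates inoculated with about 1×10^4 CFU (5 µL). MIC is the lowest concentration that inhibited growth, with growth confirmed by oxidase test. Run in duplicate, repeated at least three times.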

Candida albicans [12] = experiment: Growth inhibition of Candida albicans ATCC 10231 at 3.4 ug/ml incubated for 48 hrs under dark condition by broth microdilution method relative to control; assay type: functional; details: ATCC 10231, 48 h, read-out: GI
Escherichia coli = experiment: Antibacterial activity against Escherichia coli ATCC 25922 after 24 hrs by resazurin dye based microdilution assay; assay type: functional; details: ATCC 25922, 24 h; summary of the method: as §3
Candida albicans [13] = experiment: Growth inhibition of Candida albicans ATCC 10231 at 125 ug/ml incubated for 48 hrs under dark condition by broth microdilution method relative to control; assay type: functional; details: ATCC 10231, 48 h, read-out: GI; summary of the method: as §2
Candida albicans [14] = experiment: Growth inhibition of Candida albicans ATCC 10231 at 62.5 ug/ml incubated for 48 hrs under dark condition by broth microdilution method relative to control; assay type: functional; details: ATCC 10231, 48 h, read-out: GI; summary of the method: as §2
Pseudomonas aeruginosa = experiment: Antibacterial activity against Pseudomonas aeruginosa ATCC 27853 after 24 hrs by resazurin dye based microdilution assay; assay type: functional; details: ATCC 27853, 24 h; summary of the method: as §3
Staphylococcus aureus [15] = experiment: Antibacterial activity against methicillin-sensitive Staphylococcus aureus ATCC 25923 after 24 hrs by resazurin dye based microdilution assay; assay type: functional; details: ATCC 25923, 24 h; summary of the method: as §3
Leishmania panamensis = experiment: Antileshmanial activity against EpiR/GFP fused Leishmania panamensis MHOM/CO/87/UA140 intracellular amastigotes infected in human […] cells after 72 hrs by flow cytometric method; assay type: functional, cell-based; details: MHOM/CO/87/UA140, 72 h
Summary of the method: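 PMA-treated U-937 cells (3 × 10^5 cells/mL) infected with stationary-phase GFP L. panamensis promastigotes (15:1), 3 h at 34 °C, then washed. After 24 h, compounds added at 50, 12.5, 3.125 and 0.78 µg/mL for 72 h at 37 °C. EC50 by Probit; triplicate, two experiments.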

Candida albicans [16] = experiment: Growth inhibition of Candida albicans ATCC 10231 at 31.25 ug/ml incubated for 48 hrs under dark condition by broth microdilution method relative to control; assay type: functional; details: ATCC 10231, 48 h, read-out: GI; summary of the method: as §2
Staphylococcus aureus [17] = experiment: Antibacterial activity against methicillin-resistant Staphylococcus aureus ATCC 43300 after 24 hrs by resazurin dye based microdilution assay; assay type: functional; details: ATCC 43300, 24 h
Summary of the method: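 Broth microdilution in Mueller Hinton broth, inoculum 5 × 10^5 – 8 × 10^5. Compound stocks diluted in MHB with 5% DMSO and 0.1% Tween 80. Incubation 24 h at 35-37 °C. MIC is the lowest concentration with visible growth inhibition and/or by resazurin (1 mg/mL) read-out. Gentamicin as control. Run in duplicate, replicated at least three times.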

Cryptococcus neoformans [18] = experiment: Growth inhibition of Cryptococcus neoformans ATCC 32264 at 7.8 ug/ml incubated for 48 hrs under dark condition by broth microdilution method relative to control; assay type: functional; details: ATCC 32264, 48 h, read-out: GI; summary of the method: as §2
Klebsiella pneumoniae [19] = experiment: Antibacterial activity against ESBL positive Klebsiella pneumoniae ATCC 700603 after 24 hrs by resazurin dye based microdilution assay; assay type: functional; details: Klebsiella pneumoniae, 700603, 24 h; summary of the method: as §3
Klebsiella pneumoniae [20] = experiment: Antibacterial activity against carbapenemase positive Klebsiella pneumoniae BAA 1705 after 24 hrs by resazurin dye based microdilution assay; assay type: functional; details: BAA 1705, 24 h; summary of the method: as §3
Cryptococcus neoformans [21] = experiment: Growth inhibition of Cryptococcus neoformans ATCC 32264 at 15.62 ug/ml incubated for 48 hrs under dark condition by broth microdilution method relative to control; assay type: functional; details: ATCC 32264, 48 h, read-out: GI; summary of the method: as §2
Trypanosoma cruzi = experiment: Antitrypanosomal activity against Trypanosoma cruzi Tulahuen intracellular amastigote harboring LacZ infected in human U937 cells after 72 hrs by CPRG/Nonidet reagent based spectrophotometric method; assay type: functional, cell-based; details: U-937, 72 h
Summary of the method: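 U-937 cells at 2.5 × 10^5 cells/mL in RPMI-1640 with 10% serum and 0.1 µg/mL PMA were infected with β-galactosidase-transfected Tulahuen epimastigotes at 5 parasites per cell. Infected cells were exposed to 50, 12.5, 3.125 and 0.78 µg/mL for 72 h. CPRG (100 uM) and 0.1% Nonidet P-40 were added for 3 h, read at 570 nm. EC50 by Probit. Triplicate, at least two experiments; benznidazole as reference.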

## Cc1ccc(C2=NN(c3ccccc3)C(c3cccc(Nc4ccnc5cc(Cl)ccc45)c3)C2)cc1 (stereo not given)
Cryptococcus neoformans [1]
  MIC50: ≥ 250 µg/mL
  MIC80: ≥ 250 µg/mL
Candida albicans [2]
  inhibition of growth at 250 µg/mL: 28.3%
Cryptococcus neoformans [3]
  inhibition of growth at 3.4 µg/mL: 0%
Candida albicans [4]
  inhibition of growth at 7.8 µg/mL: 2.53%
Cryptococcus neoformans [5]
  inhibition of growth at 250 µg/mL: 31.5%
Plasmodium falciparum
  EC50: 13.5 µg/mL (≈ 27.7 µM)
Cryptococcus neoformans [6]
  inhibition of growth at 125 µg/mL: 7.45%
Cryptococcus neoformans [7]
  inhibition of growth at 62.5 µg/mL: 4.01%
Candida albicans [8]
  inhibition of growth at 15.62 µg/mL: 7.89%
U-937
  LC50: 1.4 µg/mL (≈ 2.86 µM)
Staphylococcus aureus [9]
  MIC: > 1000 µg/mL
Candida albicans [10]
  MIC50: ≥ 250 µg/mL
  MIC80: ≥ 250 µg/mL
Cryptococcus neoformans [11]
  inhibition of growth at 31.25 µg/mL: 1.72%
Neisseria gonorrhoeae
  MIC: > 1000 µg/mL
Candida albicans [12]
  inhibition of growth at 3.4 µg/mL: 2.29%
Escherichia coli
  MIC: > 1000 µg/mL
Candida albicans [13]
  inhibition of growth at 125 µg/mL: 22.9%
Candida albicans [14]
  inhibition of growth at 62.5 µg/mL: 13.1%
Pseudomonas aeruginosa
  MIC: > 1000 µg/mL
Staphylococcus aureus [15]
  MIC: > 1000 µg/mL
Leishmania panamensis
  EC50: 1.83 µg/mL (≈ 3.74 µM)
Candida albicans [16]
  inhibition of growth at 31.25 µg/mL: 12%
Staphylococcus aureus [17]
  MIC: > 1000 µg/mL
Cryptococcus neoformans [18]
  inhibition of growth at 7.8 µg/mL: 0%
Klebsiella pneumoniae [19]
  MIC: > 1000 µg/mL
Klebsiella pneumoniae [20]
  MIC: > 1000 µg/mL
Cryptococcus neoformans [21]
  inhibition of growth at 15.62 µg/mL: 0.86%
Trypanosoma cruzi
  EC50: 1.09 µg/mL (≈ 2.23 µM)

## O=CN1N=C(c2ccccc2)CC1c1cccc(Nc2ccnc3cc(Cl)ccc23)c1 (stereo not given)
Cryptococcus neoformans [1]
  MIC50: 250 µg/mL (≈ 586 µM)
  MIC80: ≥ 250 µg/mL
Candida albicans [2]
  inhibition of growth at 250 µg/mL: 29.9%
Cryptococcus neoformans [3]
  inhibition of growth at 3.4 µg/mL: 7.63%
Candida albicans [4]
  inhibition of growth at 7.8 µg/mL: 4.3%
Cryptococcus neoformans [5]
  inhibition of growth at 250 µg/mL: 54.1%
Plasmodium falciparum
  EC50: 17.7 µg/mL (≈ 41.4 µM)
Cryptococcus neoformans [6]
  inhibition of growth at 125 µg/mL: 47.2%
Cryptococcus neoformans [7]
  inhibition of growth at 62.5 µg/mL: 34.4%
Candida albicans [8]
  inhibition of growth at 15.62 µg/mL: 4.31%
U-937
  LC50: 1.3 µg/mL (≈ 3.05 µM)
Staphylococcus aureus [9]
  MIC: > 1000 µg/mL
Candida albicans [10]
  MIC50: ≥ 250 µg/mL
  MIC80: ≥ 250 µg/mL
Cryptococcus neoformans [11]
  inhibition of growth at 31.25 µg/mL: 29.7%
Neisseria gonorrhoeae
  MIC: > 1000 µg/mL
Candida albicans [12]
  inhibition of growth at 3.4 µg/mL: 2.19%
Escherichia coli
  MIC: > 1000 µg/mL
Candida albicans [13]
  inhibition of growth at 125 µg/mL: 16.9%
Candida albicans [14]
  inhibition of growth at 62.5 µg/mL: 10.1%
Pseudomonas aeruginosa
  MIC: > 1000 µg/mL
Staphylococcus aureus [15]
  MIC: > 1000 µg/mL
Leishmania panamensis
  EC50: 1.72 µg/mL (≈ 4.03 µM)
Candida albicans [16]
  inhibition of growth at 31.25 µg/mL: 8.44%
Staphylococcus aureus [17]
  MIC: > 1000 µg/mL
Cryptococcus neoformans [18]
  inhibition of growth at 7.8 µg/mL: 11.2%
Klebsiella pneumoniae [19]
  MIC: > 1000 µg/mL
Klebsiella pneumoniae [20]
  MIC: > 1000 µg/mL
Cryptococcus neoformans [21]
  inhibition of growth at 15.62 µg/mL: 20.7%
Trypanosoma cruzi
  EC50: > 0.6 µg/mL
